≈ marks a conversion by molar mass, not a printed value.

The subject of test [1] is HL-60. Kind of test: (§1) Differentiating activity of compound in HL60 cells at conc 4 ug/mL. Type of test: functional, Homo sapiens. A digest of the protocol: (§2)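 10⁶ HL-60 cells were exposed to compound for 6 days, then resuspended in RPMI-1640 with 20% FBS and 2 mM L-glutamine. An equal volume of fresh NBT solution (2 mg/mL, with PMA 200 ng/mL in PBS pH 7.2) was added and incubated 40 min at 37 °C with shaking. Cells were chilled, pelleted and resuspended. Formazan-positive cells were counted by hemocytometer (≥200 cells scored). Untreated cultures served as controls.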

Test [2] has as its system HL-60. As to the kind of experiment: The cytotoxic activity in HL-60 cells. The class given is functional, cell-based. The note with it: Homo sapiens. The method, boiled down:
(§3)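 HL-60 cells from ATCC. Each well received 7.5 × 10⁴ cells plus test compound. Cells grew for 72 h at 37 °C in humidified, CO₂-controlled air, with growth linear over this period. Cells were then counted in a Coulter counter. IC50 is the concentration that cut cell number by 50%.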

In test [3] the test system is HL-60. Kind of test: (§4) Differentiating activity of compound in HL60 cells at conc 1 ug/mL. The class given is functional, Homo sapiens. A digest of the protocol: as §2
Test [4] deals with HL-60. Kind of test: Differentiating activity of compound in HL60 cells at conc 0.08 ug/mL. The class given is functional, Homo sapiens. The method, boiled down:
as §2

The test system of test [5] is HL-60. As to the kind of experiment: Differentiating activity of compound in HL60 cells at conc 0.32 ug/mL. Type of test: functional, Homo sapiens. The method, boiled down:
as §2

The subject of test [6] is HL-60. Kind of test: Differentiating activity of compound in HL60 cells at conc 0.2 ug/mL. Type of test: functional, Homo sapiens. The method, boiled down: as §2
The test system of test [7] is HL-60. Kind of test: Cytotoxic activity in HL-60 cells. Type of test: functional, cell-based. The settings on record: Homo sapiens. The method, boiled down: as §3
Test [8] deals with HL-60. As to the kind of experiment: Differentiating activity of compound in HL60 cells at conc 0.05 ug/mL. Type of test: functional, Homo sapiens. The method, boiled down: as §2
In test [9] the test system is HL-60. Kind of test: Differentiating activity of compound in HL60 cells at conc 0.5 ug/mL. The class given is functional, Homo sapiens. A digest of the protocol:
as §2

Test [10] has as its system HL-60. Kind of test: Differentiating activity of compound in HL60 cells at conc 2 ug/mL. Type of test: functional, Homo sapiens. The method, boiled down: as §2
The test system of test [11] is HL-60. Described as §4. The class given is functional, Homo sapiens. The method, boiled down: (§5)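 HL-60 (ATCC) cells exposed to compound for 6 days; 10⁶ cells resuspended in 1 mL RPMI-1640 with 20% FBS and 2 mM L-glutamine, mixed with 1 mL fresh NBT (2 mg/mL) containing PMA 200 ng/mL in PBS pH 7.2, 40 min at 37 °C shaking, ice-stopped, pelleted. Formazan-positive cells counted by hemocytometer light microscopy, ≥200 cells scored; value = % NBT-positive cells.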
This is another data set of the same source.

Test [12] concerns HL-60. The description is as §1. The class given is functional, Homo sapiens. A digest of the protocol: as §5
The source holds these as a separate data set.

Test [13] has as its system HL-60. As to the kind of experiment: Differentiating activity of compound in HL60 cells at conc 0.016 ug/mL. The class given is functional, Homo sapiens. The method, boiled down: as §2
Test [14] relates to HL-60. As to the kind of experiment: Differentiating activity of compound in HL60 cells at conc 0.4 ug/mL. Type of test: functional, Homo sapiens. A digest of the protocol:
as §2

The subject of test [15] is HL-60. As to the kind of experiment: Differentiating activity of compound in HL60 cells at conc 1.4 ug/mL. The class given is functional, Homo sapiens.
Test [16] has as its system HL-60. Kind of test: Differentiating activity of compound in HL60 cells at conc 5.6 ug/mL. The class given is functional, Homo sapiens.
The test system of test [17] is HL-60. As to the kind of experiment: Differentiating activity of compound in HL60 cells at conc 2.8 ug/mL. The class given is functional, Homo sapiens.
The test system of test [18] is HL-60. As to the kind of experiment: Differentiating activity of compound in HL60 cells at conc 0.0003 ug/mL. Type of test: functional, Homo sapiens.
Test [19] has as its system HL-60. As to the kind of experiment: Differentiating activity of compound in HL60 cells at conc 0.03 ug/mL. The class given is functional, Homo sapiens.
Test [20] has as its system HL-60. As to the kind of experiment: Differentiating activity of compound in HL60 cells at conc 0.003 ug/mL. Type of test: functional, Homo sapiens.
Test [21] has as its system HL-60. Kind of test: Differentiating activity of compound in HL60 cells at conc 50 ug/mL. Type of test: functional, Homo sapiens. A digest of the protocol:
as §2

Test [22] deals with HL-60. Kind of test: Differentiating activity of compound in HL60 cells at conc 10 ug/mL. The class given is functional, Homo sapiens. The method, boiled down: as §2

Regarding `CC1=C(/C=C/C(C)=C/C=C/C(C)=C/C(=O)NCCCNC(=O)/C=C(C)/C=C/C=C(C)/C=C/C2=C(C)CCCC2(C)C)C(C)(C)CCC1`, the values for the NBT positive cells in the test on HL-60 [1] and with HL-60 [3] were 65% and 33%, respectively. In the test on HL-60 [2], this compound had an IC50 of 3.71 µg/mL (≈ 5.81 µM).
In the case of `CC1=C(/C=C/C(C)=C/C=C/C(C)=C/C(=O)Nc2ccn([C@@H]3O[C@H](CO)C(O)[C@@H]3O)c(=O)n2)C(C)(C)CCC1` (some centres not stated), the NBT positive cells was 29% in the test with HL-60 [4] and 37% in the test on HL-60 [5]. Moreover, in the test with HL-60 [2], the IC50 was less than 0.32 µg/mL.
Take `CC1=C(/C=C/C(C)=C/C=C/C(C)=C/C(=O)OC/C=C(\C)C2=CC(=O)C(C)(C)O2)C(C)(C)CCC1`: the NBT positive cells came to 33% in the test with HL-60 [4] and 34% with HL-60 [5]. Moreover, in the test with HL-60 [2], the IC50 is less than 0.32 µg/mL.
For `CC1=C(/C=C/C(C)=C/C=C/C(C)=C/C(=O)Nc2ccn([C@@H]3O[C@@H]4CO[Si](C(C)C)(C(C)C)O[Si](C(C)C)(C(C)C)OC4[C@@H]3O)c(=O)n2)C(C)(C)CCC1` (some centres not stated), the results for the NBT positive cells with HL-60 [6] and with HL-60 [8] were 54% and 44%, respectively. In the test on HL-60 [7], this compound showed an IC50 of less than 0.32 µg/mL.
In the case of `CC1=C(/C=C/C(C)=C/C=C/C(C)=C/C(=O)O[C@H]2C(O)[C@@H](CO)O[C@H]2n2cnc3c(N)ncnc32)C(C)(C)CCC1` (some centres not stated), the NBT positive cells with HL-60 [9] amounted to 34%; with HL-60 [10], 36%. The compound further showed an IC50 in the test on HL-60 [2] of 1.96 µg/mL (≈ 3.57 µM).
The compound `CC1=C(/C=C/C(C)=C/C=C/C(C)=C/C(=O)Nc2ncnc3c2ncn3[C@@H]2O[C@H](CO)C(O)[C@@H]2O)C(C)(C)CCC1` (some centres not stated) registered an IC50 in the test on HL-60 [2] of less than 0.32 µg/mL. The NBT positive cells with HL-60 [6] is listed as 46%; with HL-60 [8], 41%.
With `CC1=C(/C=C/C(C)=C/C=C/C(C)=C/C(=O)Nc2ncnc3c2ncn3[C@@H]2O[C@@H]3CO[Si](C(C)C)(C(C)C)O[Si](C(C)C)(C(C)C)OC3[C@@H]2O)C(C)(C)CCC1` (some centres not stated), the NBT positive cells with HL-60 [9] and with HL-60 [10] was 31% in each case. The IC50 with HL-60 [2] turned out to be 2.08 µg/mL (≈ 2.63 µM).
In turn, `CC1=C(/C=C/C(C)=C/C=C/C(C)=C/C(=O)Nc2ccc(N(CCCl)CCCl)cc2)C(C)(C)CCC1` registered an IC50 in the test on HL-60 [2] of 3.7 µg/mL (≈ 7.18 µM). The NBT positive cells with HL-60 [11] is on record as 24%; in the test with HL-60 [12], 43%.
As for `Nc1ccn([C@@H]2O[C@H](CO)[C@@H](O)[C@@H]2O)c(=O)n1` [CYTARABINE], the NBT positive cells was 8% in the test with HL-60 [13], 5% in the test with HL-60 [4] and 20% in the test on HL-60 [14]. In the test on HL-60 [2], the IC50 came to 0.029 µg/mL (≈ 0.119 µM).
For `C[S+](C)[O-]` [DIMETHYL SULFOXIDE], the NBT positive cells came to 12% in the test with HL-60 [15], 53% in the test with HL-60 [16] and 28% in the test on HL-60 [17].
As to `CC1=C(/C=C/C(C)=C/C=C/C(C)=C/C(=O)O)C(C)(C)CCC1` [TRETINOIN], the NBT positive cells was 34% in the test with HL-60 [18], 89% with HL-60 [19] and 67% with HL-60 [20].
As to `Nc1ncnc2c1ncn2[C@@H]1O[C@H](CO)[C@@H](O)[C@@H]1O` [VIDARABINE], the NBT positive cells with HL-60 [21] is recorded as 12%; with HL-60 [22] it was 9%. Also, the IC50 in the test with HL-60 [2] was determined as 20.9 µg/mL (≈ 78.2 µM).

For the origin of these results see ChEMBL document CHEMBL1130401, “Retinoic acid conjugates as potential antitumor agents: synthesis and biological activity of conjugates with Ara-A, Ara-C, 3(2H)-furanone, and aniline mustard moieties” (J Med Chem, 1997).
